The source made the active and inactive calls. The calls are words filed in the database; no cut-off is given here.

Data set [1] addresses T1, Telomerase reverse transcriptase (Homo sapiens, UniProt O14746). Briefly: Inhibition of human recombinant telomerase activity in rabbit reticulocytes at 50 uM after 90 mins by telomerase assemblage gel electrophoresis. The format is cell-based. Put shortly: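 Assembly format: hTERT translated in rabbit reticulocyte lysate was incubated 1.5 h with in vitro transcribed hTER in the presence of inhibitor. Activity was then read by direct primer extension, with products resolved by gel electrophoresis and imaged by phosphorimaging. Products were normalized to a 100 nt 32P-labeled oligonucleotide loading control, and percent activity was calculated against a DMSO carrier control.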

For data set [2], the target named is T1, Telomerase reverse transcriptase. Conditions: 50 uM.
Data set [3] has the same target. Conditions: 50 uM. The source holds these as a separate data set.
Data set [4] shares this target. The settings on record: 50 uM. The source holds these as a separate data set.
The target is the same in data set [5]. The experiment in a line: Inhibition of pre-assembled human recombinant telomerase activity in rabbit reticulocytes after 90 mins by gel electrophoresis method based direct primer extension assay. The format is cell-based. In outline:
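Telomerase was first reconstituted in rabbit reticulocyte lysate from hTERT and hTER, then assayed post-assembly by direct primer extension with inhibitor present. Products were gel-resolved, phosphorimaged and normalized to a 32P-labeled 100 nt oligonucleotide loading control. Percent activity was taken relative to the DMSO carrier control.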

For data set [6] the target is unchanged. The experiment in a line: Inhibition of human recombinant telomerase activity in rabbit reticulocytes after 90 mins by telomerase assemblage gel electrophoresis. The format is cell-based. In outline:
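hTERT translated in rabbit reticulocyte lysate, then incubated 1.5 h with in vitro transcribed hTER in the presence of inhibitor (DMSO carrier). Activity was read by direct primer extension, with products resolved on gel and phosphorimaged. Signal was normalized to a 100 nt 32P-labeled DNA loading control, and percent activity was taken versus the DMSO-only control.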

Data set [7] can be described thus: Induction of ROS generation assessed as hydrogen peroxide production in PBS buffer at 20 uM in presence of 5 nM of DTT in presence of 30U catalase. The format is physicochemical. The settings on record: in the assay text read “5 mM of DTT” for “5 nM of DTT”. In outline: (§1)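 Compound at 20 µM incubated in PBS for set times under three conditions: no DTT, with 5 mM DTT, or with 5 mM DTT plus 30 U catalase. Hydrogen peroxide was measured with a commercial hydrogen peroxide kit. Two independent experiments; mean and standard deviation reported.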

Data set [8] relates to MCF7. The experiment in a line: Cytotoxicity against telomerase positive human MCF7 cells after 96 hrs by SRB assay. The format is functional, cell-based. The settings on record: MCF7, 96 h. (In general: In SRB staining, fixed cells bind dye roughly in proportion to their protein.)
The nature of data set [9]: Cytotoxicity against telomerase negative human GM847 cells after 96 hrs by SRB assay. The format is functional, cell-based. Conditions: GM847, 96 h.
Data set [10] deals with PC-3. The experiment in a line: Cytotoxicity against telomerase positive human PC3 cells after 96 hrs by SRB assay. The format is functional, cell-based. Conditions: PC-3, 96 h.
In data set [11] the test system is SAOS-2. The experiment in a line: Cytotoxicity against telomerase negative human Saos2 cells after 96 hrs by SRB assay. The format is functional, cell-based. The settings on record: SAOS-2, 96 h.
A short description of data set [12]: Induction of ROS generation assessed as hydrogen peroxide production in PBS buffer at 20 uM in presence of 5 nM of DTT. The format is physicochemical. Conditions: in the assay text read “5 mM of DTT” for “5 nM of DTT”, TDE = time-dependent effect. In outline: as §1
Data set [13] has as its target T1, Telomerase reverse transcriptase. The settings on record: MCF7, 3 uM.
A short description of data set [14]: Induction of ROS generation assessed as hydrogen peroxide production in PBS buffer at 20 uM in absence of DTT. The format is physicochemical. Put shortly: as §1

T1 sequence (O14746 whole entry): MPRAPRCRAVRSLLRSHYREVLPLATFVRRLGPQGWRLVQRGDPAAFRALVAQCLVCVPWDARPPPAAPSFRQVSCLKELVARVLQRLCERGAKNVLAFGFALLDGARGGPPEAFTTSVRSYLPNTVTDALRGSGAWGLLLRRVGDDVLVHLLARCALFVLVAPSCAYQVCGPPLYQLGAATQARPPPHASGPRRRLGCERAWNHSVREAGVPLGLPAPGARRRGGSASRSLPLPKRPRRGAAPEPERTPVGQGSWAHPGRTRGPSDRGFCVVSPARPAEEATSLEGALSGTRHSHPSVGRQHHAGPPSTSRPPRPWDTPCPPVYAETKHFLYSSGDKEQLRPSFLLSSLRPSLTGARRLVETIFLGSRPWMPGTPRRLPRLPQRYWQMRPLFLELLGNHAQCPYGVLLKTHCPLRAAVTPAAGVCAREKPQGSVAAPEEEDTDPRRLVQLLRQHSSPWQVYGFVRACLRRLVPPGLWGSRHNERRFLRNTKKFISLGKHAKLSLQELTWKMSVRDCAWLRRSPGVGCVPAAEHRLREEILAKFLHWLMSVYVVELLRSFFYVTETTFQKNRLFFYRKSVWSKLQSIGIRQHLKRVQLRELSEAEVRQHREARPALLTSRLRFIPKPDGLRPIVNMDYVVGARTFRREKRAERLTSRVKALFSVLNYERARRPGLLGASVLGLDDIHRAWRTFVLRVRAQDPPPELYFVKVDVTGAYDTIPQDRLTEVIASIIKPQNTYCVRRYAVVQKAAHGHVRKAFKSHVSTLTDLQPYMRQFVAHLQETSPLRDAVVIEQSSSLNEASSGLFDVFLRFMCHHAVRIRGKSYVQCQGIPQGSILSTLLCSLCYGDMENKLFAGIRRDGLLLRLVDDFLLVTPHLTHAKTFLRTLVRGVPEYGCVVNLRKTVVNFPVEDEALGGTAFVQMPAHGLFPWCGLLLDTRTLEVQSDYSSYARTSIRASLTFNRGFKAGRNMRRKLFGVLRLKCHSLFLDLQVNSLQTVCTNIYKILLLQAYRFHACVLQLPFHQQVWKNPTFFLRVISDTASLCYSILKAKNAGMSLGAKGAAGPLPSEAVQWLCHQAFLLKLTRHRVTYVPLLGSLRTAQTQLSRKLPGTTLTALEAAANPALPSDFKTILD

For orientation: inhibition means the drop in the measured response relative to a control, in per cent. For the compound `Cc1cccc2c1ccc1c3occ(C)c3c(=O)oc21`, the inhibition in [1] was found to be 25%.
As usually defined, the IC50 is the concentration needed to halve the response being measured. As to `O=C1C(=O)c2ccccc2-c2ccccc21` [9,10-PHENANTHRENEQUINONE], the inhibition entry in data set [2] is “inactive”. Besides, the inhibition in data set [3] was 35%; in [4], over 95%. The IC50 in data set [5] worked out at 500 nM; in [6], 5000 nM.
A word on the EC50: it is the concentration giving half of the maximal effect. Lower therefore signals higher potency in that assay. As for `Cc1coc2c1C(=O)C(=O)c1c-2ccc2c1CCCC2(C)C` [TANSHINONE IIA], the results for the Activity entry in data set [7], in data set [12] and in data set [14] were “Not Active”, “tde” and “Not Active”, respectively. The inhibition was determined as 75% in data set [1] and 50% in [13]. For the same compound, the concentration for a half-maximal effect (EC50) in [8] is 900 nM; in [9] it was over 20000 nM; in data set [10] it was 1200 nM; in data set [11] it was over 20000 nM. Also, the results for the IC50 in data set [5] and in data set [6] were 500 nM and 5000 nM, respectively.
With `C[C@H]1COC2=C1C(=O)C(=O)c1c2ccc2c1CCCC2(C)C`, the inhibition in [1] was 75%.
Same read-out and setting: under `Cc1coc2c1C(=O)C(=O)c1c-2ccc2c(C)cccc12` stands 65%.
